The sample as a whole holds a higher share of hits than the screen did.
UPR CHOP act = activators of apoptotic arm of unfolded protein response (CHOP); CHO-CHOP luciferase reporter, UPR activation, luminescence; percent of tunicamycin response over DMSO baseline; activation, % at 10 µM; 330,000 tested, 0.34% active; AID 449763;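 active = at 10 µM dose, activation of 40% or more, normalized to positive control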;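 note: 100% = tunicamycin at 10 µg/mL and 0% = DMSO alone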
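System: CHO-CHOP luciferase reporter cell line | Buffer or medium: F12 medium containing 10% fetal bovine serum | Doses: One dose, 10 µM in 0.5% DMSO | Times: 6 h compound exposure at 37 °C after overnight seeding | Signal: Luciferase luminescence | Read-out: % activation vs tunicamycin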
UPR XBP1 act = adaptive UPR (XBP1) activation; CHO-XBP1 luciferase reporter, IRE1-XBP1 UPR activation, luminescence; percent of tunicamycin response, DMSO as zero; activation, % at 20 µM; 330,000 tested, 0.33% active;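 active = versus positive control, 20 µM dose yields 30% or more activation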;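 note: 100% = tunicamycin at 10 µg/mL and 0% = DMSO only wells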
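Material: CHO-XBP1 cells stably carrying IRE1-XBP1-driven luciferase reporter | Medium: F12 with 10% serum | Compound dosing: 20 µM single concentration, DMSO 1% | Incubation: Overnight seeding at 37 °C, 6 h compound treatment at 37 °C | Detection: Steady-Glo luminescence read | Read-out basis: % activation of reporter signal versus tunicamycin and DMSO controls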
CHOP inh = CHOP inhibition in unfolded protein response; CHO-K1 CHOP-promoter luciferase, tunicamycin-induced, 15-18 h; inhibition, % at 10 µM; 220,000 tested, 3.8% active; AID 2732;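 active = compounds that reduced the stress-induced luciferase reporter signal by more than about 70% of percent inhibition, limit read from the data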;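 note: 0% = tunicamycin plus vehicle and 100% = wells without tunicamycin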
hiPSC survival = hiPSC single-cell survival enhancement | ATPlite luminescence; 100% = ROCK inhibitor wells, 0% = DMSO | AID 602274 | 360,000 tested, 0.044% active | survival enhancement, % at 20 µM; in the data active = survival enhancement above about 18%;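 note: cells exposed to compounds for 16 hours before the ATP read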
Cardio protect = modulators protecting cardiomyocytes from myocardial damage. H9c2 cardiomyocytes, H2O2 injury protection, ATPLite, 2 h. 360,000 tested, 0.63% active. protection from H2O2 cell death, % at 20 µM;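 active = compounds giving at least 50% protection of heart cells from peroxide-induced death in the single-dose screen, raw or plate-pattern-corrected value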;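 note: 0% = DMSO wells with peroxide and 100% = DMSO wells without peroxide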
CHOP inh conf = confirmation of CHOP induction inhibitors; shares compounds with CHOP inh; CHO-CHOP promoter luciferase reporter, tunicamycin-induced, luminescence; inhibition, % at 10 µM; 2,100 tested, 45% active;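 active = mean of three repeat readings of reporter signal inhibition above a set limit, cut at about 70% in these data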;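 note: 0% = tunicamycin plus vehicle and 100% = wells lacking tunicamycin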
* = called active by the depositor; nt = not tested or not shown.

SMILES	UPR CHOP act	UPR XBP1 act	CHOP inh	hiPSC survival	Cardio protect	CHOP inh conf
Cc1cccc(NC(=O)NCc2ccc3c(c2)cc(C)n3C)c1	2	-1	106*	0	-2	27
Cc1cc(NC(=O)c2ccccc2F)n(-c2nc3ccccc3[nH]2)n1	4	6	-23	-3	25	nt
CCCCS/C(N)=N/N=C/c1cc(C)ccc1O	1	4	102*	0	-24	-6
CCCCCCn1c(-c2ccco2)nc2oc3cc(OC)ccc3c(=O)c2c1=O	0	2	96*	6	3	107*
O=C(c1ccco1)N(CCC(c1ccccc1)c1ccco1)Cc1ccc(F)cc1 (stereo not given)	-1	2	108*	0	-18	58
CCC1CCCCN1c1nc(-c2ccncc2)nc2ccccc12 (stereo not given)	1	4	99*	3	-7	15
Cc1ccc(-c2cc(-c3ccc(Cl)cc3)c(C#N)c(N)n2)o1	0	-2	98*	2	1	5
CC(C)(C)c1cc(OC(=O)c2ccccc2F)ccc1O	1	0	105*	-2	-18	17
CCCc1c(-c2ccc(F)cc2F)ncn1Cc1ccccc1OC	nt	nt	nt	0	nt	nt
CC(C)Oc1ccc(S(=O)(=O)N2CCOCC2)cc1NC(=O)C1COc2ccccc2O1 (stereo not given)	4	4	nt	0	-1	nt
O=C(Cc1cccs1)N/N=C/C(Br)=C/c1ccccc1	3	3	104*	0	-15	66
c1ccc2scnc2c1	nt	nt	nt	0	4	nt
CC1=CC(=O)C=C(C)C1=NOC(=O)/C=C\c1ccccc1	36	1	101*	-2	-3	-90
Cc1ccc(NC(=O)CN2C(=O)NC(C)(C3CC3)C2=O)c([N+](=O)[O-])c1 (stereo not given)	1	-2	nt	7	2	nt
Cc1ccc(C(=O)Oc2oc(-c3ccco3)nc2C=Nc2ccc(Cl)cc2)cc1	31	7	101*	-4	-29	0
CC(C(Sc1ccccc1N)c1ccccc1)[N+](=O)[O-] (stereo not given)	29	-3	106*	1	-11	18
Cc1cc2c(cc1C)CSC(c1ccccc1O)SC2	2	7	108*	-1	-19	111*
CCOC(=O)c1c(C)[nH]c(C(=O)OC/C(O)=C(\C#N)c2nc3ccccc3[nH]2)c1C	0	-1	100*	0	-1	-32
CC1(C(=O)NS(=O)(=O)c2cccc(F)c2)CCN1C(=O)Cc1cccs1 (stereo not given)	nt	nt	nt	1	5	nt
Cc1cccc(/C=C2/S/C(=N/N=C3\CC4CCC3(C)C4(C)C)NC2=O)c1 (stereo not given)	-2	1	105*	-4	-13	106*
COc1cc2c(cc1/C=C1/NC(=O)N(CC(=O)Nc3ccccc3)C1=O)OCO2	-1	-1	102*	1	-7	21
CCN1/C(=C/C(C)=C/c2sc3ccccc3[n+]2CC)Sc2ccccc21	-9	-11	110*	-2	-30	141*
Nc1nc(-c2ccc(Br)s2)c(Br)s1	4	2	98*	2	-6	11
CCOC(=O)CSc1nc2sccc2c(=O)[nH]1	1	0	18	-3	4	nt
COC(c1ccccc1)c1c(-c2ccccc2)nn(C)c1Cl (stereo not given)	-2	-2	47	0	-6	nt
SMILES	UPR CHOP act	UPR XBP1 act	CHOP inh	hiPSC survival	Cardio protect	CHOP inh conf
Cc1c(C(=O)Nc2ccc3oc(-c4cccnc4)nc3c2)oc2ccccc12	-1	9	100*	2	2	-5
CC(C)(C)OC(=O)N[C@@H](Cc1ccccc1)c1nnc(S(=O)(=O)Cc2ccccc2)o1	-10	-5	109*	nt	nt	125*
Cc1cc(Nc2ccccc2)nn1C(=O)c1ccc([N+](=O)[O-])cc1	1	1	5	-2	-13	nt
CN(C)c1ccc(/C=C2\C(=N)N3C(=NC2=O)Sc2cc(S(C)(=O)=O)ccc23)cc1	16	136*	104*	nt	nt	-9
Cn1c(CS(=O)Cc2c(Cl)cccc2Cl)nnc1SCc1ccc(Cl)cc1 (stereo not given)	4	-2	30	1	3	nt
CS(=O)(=O)n1c2ccccc2c(=O)n1-c1ccccc1CCl	nt	nt	nt	2	5	nt
Cc1ccc(/C=C(\NC(=O)c2ccc(C)cc2)c2nc(=S)[nH][nH]2)cc1	-2	-3	110*	-4	-8	4
Cc1ccc(C)c(C(O)c2ncc(-c3ccccc3Cl)[nH]2)c1 (stereo not given)	nt	nt	nt	0	-9	nt
COc1ccc(OC)c(/C=N/NC(=O)CSc2cc(C)nc3c(OC)cccc23)c1	0	2	105*	-1	0	35
O=C(O)c1cccc(COc2ccccc2Cl)c1	-10	-7	104*	-4	-8	132*
Cc1nc2ccccn2c1C(=O)N=Nc1c(O)n(CCC(C)C)c2ccccc12	2	6	101*	0	-6	105*
CCCCCCSc1nsc(NC(=O)CCC)n1	4	2	106*	-3	-21	103*
COC(=O)c1ccc(CNC(=O)C(C)N=C2NS(=O)(=O)c3ccccc32)cc1 (stereo not given)	0	-4	nt	0	6	nt
O=C1NC[C@H](CCCCN2C[C@H](Cc3ccccc3)N(CCC3CCCCC3)C(=O)C2=O)N(CCc2ccccc2)C1=O	nt	nt	nt	0	nt	nt
O=C(O)Cn1ccc2cc(S(=O)(=O)N3CCCCCC3)ccc21	-1	-9	nt	-1	0	nt
Cc1cc(=O)[nH]c(N=N/C(=N/Nc2ccccc2C)c2ccccc2)n1	-1	7	103*	7	60*	43
Cc1ccc2nc(SC(C(=O)Nc3ccc(F)cc3)c3ccccc3)[nH]c2c1 (stereo not given)	2	-2	106*	-2	-10	56
C[C@@H]1CN([C@H](C)CO)C(=O)c2cc(C#C[C@@H](C)O)cnc2O[C@H]1CN(C)C(=O)c1ccc(F)cc1	nt	nt	nt	4	3	nt
O=C1O[C@@H](c2ccccc2)C[C@@H](O)C(=O)CCCc2ccccc21	nt	nt	nt	0	nt	nt
CC(=O)OCCCNc1cc(Sc2ccc(Cl)cc2)c2nonc2c1[N+](=O)[O-]	nt	nt	109*	-1	-8	114*
